Test results from PubChem BioAssay AID588743 (Vanderbilt Specialized Chemistry Center, 2011).
pEC50: −log10 of the molar value. The source made the active and inactive calls.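 How the source made its calls: active means a dose-dependent boost of the low-dose acetylcholine calcium response, with potency and top response fitted; inactive means the rest.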

Molecular target: Muscarinic acetylcholine receptor M4 (Homo sapiens) (UniProt P08173)
Assay: M4 positive allosteric modulators, potency, SAR follow-up, CHO hM4/Gqi5 cells, calcium mobilization (AID 588743)
Conditions: PAM with EC20 ACh
Outline: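 System: CHO cells stably co-expressing human M4 receptor and chimeric Gqi5; probe or stimulus: acetylcholine at EC20, then at EC80 86 s later; times: 144 s compound preincubation, 37 °C; detection: Fluo-4 AM calcium fluorescence; measure: EC50 by four-parameter logistic fit, signal as percent ACh maximum; control set: 1 mM ACh maximum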

Muscarinic acetylcholine receptor M4 (Homo sapiens), sequence (P08173 whole entry, looked up): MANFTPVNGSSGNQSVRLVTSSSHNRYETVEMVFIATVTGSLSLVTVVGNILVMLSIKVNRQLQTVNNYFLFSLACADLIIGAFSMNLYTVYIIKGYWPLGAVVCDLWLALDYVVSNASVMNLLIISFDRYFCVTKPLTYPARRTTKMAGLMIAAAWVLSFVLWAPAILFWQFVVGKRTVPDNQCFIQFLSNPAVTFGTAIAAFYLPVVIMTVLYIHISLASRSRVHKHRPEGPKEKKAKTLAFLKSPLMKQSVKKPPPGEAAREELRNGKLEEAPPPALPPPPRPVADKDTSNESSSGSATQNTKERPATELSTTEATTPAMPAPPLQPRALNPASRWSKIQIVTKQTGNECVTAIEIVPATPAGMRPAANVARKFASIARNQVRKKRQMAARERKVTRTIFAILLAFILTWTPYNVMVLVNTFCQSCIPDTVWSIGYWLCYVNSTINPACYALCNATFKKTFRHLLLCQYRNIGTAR

| SMILES | pEC50 | other results |
| --- | --- | --- |
| Cc1nc2sc(C(=O)NC(C)c3ccncc3)c(N)c2c(C)c1Cl (configuration not stated) | 6.22 |  |
| Cc1nc2sc(C(=O)NCc3cccc(F)c3F)c(N)c2c(C)c1Cl | 6.92 |  |
| Cc1nc2sc(C(=O)NCc3ccncn3)c(N)c2c(C)c1Cl | 6.76 |  |
| Cc1nc2sc(C(=O)NCc3ccccn3)c(N)c2c(C)c1Cl | 6.53 |  |
| COCCCNC(=O)c1sc2nc(C)c(Cl)c(C)c2c1N | 6.37 |  |
| CCOc1ccc(NC(=O)c2sc3nc(C)c(Cl)c(C)c3c2N)cc1 |  | percent ACh max response (at 30 µM (top of the series)): inactive |
| Cc1nc2sc(C(=O)NC(C)c3cccnc3)c(N)c2c(C)c1Cl (configuration not stated) | 6.22 |  |
| Cc1nc2sc(C(=O)NCC3CCCCC3)c(N)c2c(C)c1Cl | 5.96 |  |
| Cc1nc2sc(C(=O)NCc3ccc4c(c3)OCO4)c(N)c2c(C)c1Cl | 6.77 |  |
| Cc1nc2sc(C(=O)NCc3cnccn3)c(N)c2c(C)c1Cl | 6.60 |  |
| Cc1nc2sc(C(=O)NCCc3ccccn3)c(N)c2c(C)c1Cl | 6.16 |  |
| Cc1nc2sc(C(=O)NCc3ccccc3Cl)c(N)c2c(C)c1Cl | 6.81 |  |
| Cc1nc2sc(C(=O)NCc3ccncc3)c(N)c2c(C)c1Cl | 7.43 |  |
| Cc1nc2sc(C(=O)NCc3ccc(C(F)(F)F)cc3)c(N)c2c(C)c1Cl | 5.94 |  |
| Cc1nc2sc(C(=O)NCc3ccc(F)c(F)c3)c(N)c2c(C)c1Cl |  | percent ACh max response (at 36.9 µM (top of the series)): 31.6 |
| Cc1nc2sc(C(=O)NC3CCOCC3)c(N)c2c(C)c1Cl | 6.66 |  |
| Cc1nc2sc(C(=O)NCc3ncccn3)c(N)c2c(C)c1Cl | 5.97 |  |
| Cc1cc(CNC(=O)c2sc3nc(C)c(Cl)c(C)c3c2N)ccn1 | 7.24 |  |
| Cc1nc2sc(C(=O)Nc3ccccc3N(C)C)c(N)c2c(C)c1Cl |  | percent ACh max response (at 30 µM (top of the series)): inactive |

| SMILES | pEC50 | other results |
| --- | --- | --- |
| Cc1nc2sc(C(=O)NCCc3cccnc3)c(N)c2c(C)c1Cl |  | percent ACh max response (at 30 µM (top of the series)): inactive |
| Cc1nc2sc(C(=O)NCc3ccc(Cl)cc3)c(N)c2c(C)c1Cl |  | percent ACh max response (at 36.9 µM (top of the series)): 32.3 |
| Cc1ccc(CNC(=O)c2sc3nc(C)c(Cl)c(C)c3c2N)cc1 | 6.88 |  |
| Cc1nc2sc(C(=O)NCc3ccccc3)c(N)c2c(C)c1Cl | 6.88 |  |
| Cc1nc2sc(C(=O)NCCC3CCCN3C)c(N)c2c(C)c1Cl (configuration not stated) | 6.22 |  |
| Cc1nc2sc(C(=O)NC3COC3)c(N)c2c(C)c1Cl | 6.04 |  |
| Cc1nc2sc(C(=O)NC(C)(C)C)c(N)c2c(C)c1Cl | 6.43 |  |
| Cc1nc2sc(C(=O)NC(C)C)c(N)c2c(C)c1Cl | 6.74 |  |
| Cc1nc2sc(C(=O)NC(C)c3ccccn3)c(N)c2c(C)c1Cl (configuration not stated) | 5.85 |  |
| Cc1nc2sc(C(=O)NC3CCCCC3)c(N)c2c(C)c1Cl | 6.73 |  |
| Cc1nc2sc(C(=O)NCc3cccnc3)c(N)c2c(C)c1Cl | 6.48 |  |
| Cc1nc2sc(C(=O)NC3CCOC3)c(N)c2c(C)c1Cl (configuration not stated) | 7.54 |  |
| Cc1nc2sc(C(=O)NCc3nccs3)c(N)c2c(C)c1Cl | 6.76 |  |
| Cc1nc2sc(C(=O)NCCc3ccncc3)c(N)c2c(C)c1Cl | 6.68 |  |
| Cc1nc2sc(C(=O)NCc3ccnnc3)c(N)c2c(C)c1Cl | 6.65 |  |
| COc1ccc(NC(=O)c2sc3nc(C)c(Cl)c(C)c3c2N)cc1 |  | percent ACh max response (at 30 µM (top of the series)): 45.2 |
| Cc1nc2sc(C(=O)NC3CC3)c(N)c2c(C)c1Cl | 7.68 |  |
| COc1ccc(CNC(=O)c2sc3nc(C)c(Cl)c(C)c3c2N)cc1 | 7.05 |  |
